From PubChem BioAssay
TRAIL sens C8: viability loss with TRAIL in NB7+C8 cells, primary screen, TRAIL sensitizer project, cell-based, ATPlite luminescence. AID 624354, 2012. hit rate 1% among 360,000. inhibition (viability loss, TRAIL sensitization), % at 10 µM;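 active = compounds causing at least 50% loss of cell viability in the single-dose screen, relative to plate controls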
FLuc inhib CS: firefly luciferase enzyme inhibitors, primary screen, artefact control for luciferase-based inhibitor screens, biochemical, luminescence, ATPLite. 10 min. inhibition, % at 10 µM. hit rate 1.5% among 200,000. AID 1006, 2008;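 active = inhibition above about 50% when tested at 10 µM, limit read from the data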
Target sequence (P08659 whole entry, looked up): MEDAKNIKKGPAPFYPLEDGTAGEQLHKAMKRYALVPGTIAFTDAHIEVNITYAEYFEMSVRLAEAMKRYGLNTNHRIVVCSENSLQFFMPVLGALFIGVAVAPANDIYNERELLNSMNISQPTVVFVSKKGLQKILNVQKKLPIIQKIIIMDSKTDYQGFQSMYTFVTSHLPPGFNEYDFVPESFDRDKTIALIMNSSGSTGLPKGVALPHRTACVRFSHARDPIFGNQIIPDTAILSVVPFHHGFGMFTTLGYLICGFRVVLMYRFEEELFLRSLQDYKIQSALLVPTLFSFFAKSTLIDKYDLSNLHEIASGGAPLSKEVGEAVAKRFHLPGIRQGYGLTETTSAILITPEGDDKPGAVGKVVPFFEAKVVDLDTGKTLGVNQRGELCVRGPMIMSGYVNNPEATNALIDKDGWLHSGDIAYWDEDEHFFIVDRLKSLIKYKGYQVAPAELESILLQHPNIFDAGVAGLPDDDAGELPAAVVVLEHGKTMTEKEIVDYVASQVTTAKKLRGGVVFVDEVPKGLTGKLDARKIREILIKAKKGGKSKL
FLuc stim CS: FLuc activators, initial screening, artefact control for FLuc-dependent activation tests, biochemical, ATPlite luminescence. Luciferin 4-monooxygenase (Photinus pyralis), P08659. ATPlite luciferase biochemical, 10 min; 0 = ATP-free wells, 1 = DMSO control. activation factor at 10 µM. 200,000 tested, under 10 active;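 active = luciferase activation factor, scaled between plate controls, of at least 2 with compound at 10 µM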
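test system = cell-free luciferase reagent | medium = PBS as buffer for the ATP substrate | dosing = test compounds dosed from 2 mM stocks in 100% DMSO | incubation = 10 min at ambient temperature | detection = luminescence measurement of luciferase light output | benchmarks = low control with PBS replacing ATP, high control enzyme plus ATP without compound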
PPC-1+TRAIL kill: compounds killing PPC-1 cancer cells with TRAIL present, primary screen, TRAIL potentiator project, ATPLite luminescence, uHTS; hit rate 0.41% among 220,000; PPC-1 cells + TRAIL, ATPLite viability luminescence; cell killing (% activity), % at 4 µM or 5 µM;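 active = cell killing above 50% in the first pass at 4 µM, then a duplicate retest at 5 µM averaging 50% or more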;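 note: plate controls were cells with TRAIL plus DMSO for no effect and medium-only wells lacking cells for full effect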
* hit, by the source's call; . = no result shown. This is a sample that favours compounds with a hit; in the whole collection about 1.6% have one here.

SMILES | TRAIL sens C8 | FLuc inhib CS | FLuc stim CS | PPC-1+TRAIL kill
O=C(CSc1nnc(-c2ccc(O)cc2)o1)Nc1cccc(O)c1 | 47.8* | . | . | .
Cn1cc(Cl)c(C(=O)N/N=C/c2ccc3c4c(cccc24)CC3)n1 | 67.4* | . | . | .
O=C(/C=C/c1ccc(Cl)cc1)c1ccc([N+](=O)[O-])o1 | 59.8* | . | . | .
CCc1nc2c(OCc3ccccc3C(=O)OC)cccn2c1N(C)C(=O)Nc1ccccc1OC | -14.2 | . | . | .
CN(C)S(=O)(=O)c1ccc2nc(NC(=O)c3cccs3)sc2c1 | 47.3 | 63.6* | 0.4 | 49.1
CN(C)c1ccc(/C=C/c2ccc3ccccc3[n+]2C)cc1 | 36.0 | 31.9 | 0.7 | 39.5
O=C(Nc1ccc(N2CCCC(O)C2)cc1)c1snc2c(=O)[nH]cnc12 (configuration not stated) | 48.5 | 65.5* | 0.3 | 46.8
CCOC(=O)c1sc(NC(=O)c2cc3ccccc3o2)nc1C | 33.4 | 51.9* | 0.5 | 17.9
COc1cccc(-c2ccc(NC(=O)C3CCCN(Cc4nccn4C)C3)cc2)c1 (configuration not stated) | -1.1 | . | . | .
CCOC(=O)C1(C)CCCN(C(=O)c2ccc(OC)c(OC)c2)C1 (configuration not stated) | -11.2 | . | . | .
CCC(=O)Nc1cccc(-c2nc3ccccc3o2)c1 | 21.3 | 0.0 | 1 | -1.9
CSc1ccccc1-c1nnc(-c2ccc(C)cc2)o1 | 61.7* | 71.4* | 0.3 | 46.8
O=C(NCCCc1ccc(F)cc1)C1CCC(=O)N(CCN2CCOCC2)C1 (configuration not stated) | -42.4 | . | . | .
CCOC1=C2CN(S(=O)(=O)c3ccc(C)cc3)[C@H](c3ccccc3)C[C@H]2[C@H]2C(=O)N(c3ccccc3)C(=O)[C@H]2C1 | -11.6 | . | . | .
O=C(NC1CC1)c1cc2cc3ccccc3nc2s1 | 22.1 | . | . | .
COc1ccc(NC(=O)C2=Cc3ccccc3OC2)cc1 | 20.6 | 52.1* | 0.5 | 17.4
CCOc1cc(C=NNC(=O)N(c2ccccc2)c2ccccc2)ccc1O | 62.6* | . | . | .
O=S(=O)(/C(=C\c1ccc(C(F)(F)F)cc1)c1nc2ccccc2[nH]1)c1ccccc1 | 84.9* | . | . | .
CCOC(=O)c1ccc(N(CCC2CO2)S(=O)(=O)c2ccc(C)cc2)cc1 (configuration not stated) | -7.2 | . | . | .
Fc1ccc(-c2csc(N3CCOCC3)n2)cc1 | -5.9 | . | . | -7.5
Cc1ccc(NC(=O)c2ccc3nc[nH]c3c2)c(O)c1 | 4.9 | 50.2* | 0.5 | 31.0
CC1(Cc2ccc(C(F)(F)F)o2)C(=O)Nc2cc(-c3ccc(F)cc3F)ccc21 (configuration not stated) | 13.8 | . | . | .
Nc1ccc(-c2nc3ccc(N)cc3[nH]2)cc1 | 7.6 | 51.8* | 0.5 | 8.3
COc1ccc(NC2CCCN(C(=O)CCOc3ccccc3)C2)cc1 (configuration not stated) | 11.0 | . | . | .
Cc1cccc(NC(=O)/C(C#N)=C/c2ccc(Cl)cc2)n1 | -12.4 | . | . | .
SMILES | TRAIL sens C8 | FLuc inhib CS | FLuc stim CS | PPC-1+TRAIL kill
COc1ccc(CC(=O)Nc2ccc(-c3cn4ccccc4n3)cc2)cc1 | 23.1 | 35.7 | 0.6 | 37.0
COc1ccc2oc(C(=O)Nc3nc(C)cs3)c(C)c2c1 | 59.9* | . | . | .
O=C(Nc1ccc(-c2nc3ccccc3[nH]2)cc1)c1ccco1 | 40.4 | 57.7* | 0.4 | 33.4
CSc1ccccc1NC(=O)CN(C)C(=O)c1ccc(NC(=O)c2cccs2)cc1 | 5.8 | . | . | .
Cc1cc(/C=C2/NC(=S)NC2=O)c(C)n1-c1cccnc1 | 16.2 | 71.2* | 0.3 | 5.8
COc1ccc(NC(=O)c2ccc3c(c2)OCO3)cc1Cl | 35.4 | 61.0* | 0.4 | 40.7
COc1cccc(C(=O)Nc2cccc(-c3ccc(N4CCOCC4)nn3)c2)c1OC | 67.0* | . | . | .
O=C(N/N=C/c1ccccn1)c1ccc([N+](=O)[O-])cc1 | -4.4 | 66.8* | 0.3 | 12.1
Cc1cccc(/N=C/c2c(O)cc(C)oc2=O)n1 | -18.1 | -6.0 | 1.1 | 3.8
NS(=O)(=O)c1ccc(N2CCOCC2)c(C(=O)NCCCSc2ccccc2)c1 | -5.1 | . | . | .
O=C(Cn1ncc(Cl)c(Cl)c1=O)Nc1ccc2c(c1)OCO2 | 94.3* | . | . | .
CC(C)c1cc(C(=O)NCc2ccc(F)cc2)c(N)s1 | 10.5 | . | . | .
Cc1ccccc1/C(N)=N/OC(=O)c1cccs1 | -10.9 | 68.8* | 0.3 | 22.5
N/C(=N\OC(=O)c1cccs1)c1cccnc1 | -9.4 | . | . | .
COC(=O)[C@@]1(C(C)C)N=C(c2cc(OC)c(OC)c(OC)c2)[C@]2(O1)C(=O)N(Cc1ccc(OC)cc1)c1ccc(Br)cc12 | 2.8 | . | . | .
Cc1ccc(C(=O)NCC(=O)OCc2nnc(-c3ccc([N+](=O)[O-])cc3)o2)s1 | -11.2 | . | . | .
O=C(Nc1ccc2c(c1)CCC2)c1ccc(Br)o1 | 18.4 | 35.1 | 0.6 | 26.9
COc1ccc2nc(/N=C/c3c(C)[nH]n(-c4ccc(C)cc4)c3=O)sc2c1 | 19.1 | 59.0* | 0.4 | 17.0
COc1ccc(C2(c3ccc(OC)cc3)NC(=O)N(CC(=O)N3CCOCC3)C2=O)cc1 | -14.3 | . | . | .
O=C(CCc1ccccc1)N/N=C/c1cc(Br)ccc1O | 54.7* | -3.2 | 1 | 15.5
COc1cccc(CNC(=O)Cc2ccc(NC(=O)C3=C(C)OCCS3)cc2)c1 | 56.2* | . | . | .
Cn1c(=N)n(CC(=O)O)c2ccccc21 | -1.4 | -0.4 | 1 | 0.6
O=C(/C=C/c1cccc(F)c1)Nc1nccs1 | 4.7 | 21.2 | 0.8 | 20.4
Cc1ccccc1CN1C(=O)c2ccccc2C1c1nnnn1Cc1ccccc1 (configuration not stated) | -7.5 | . | . | .
O=c1[nH]c(=S)[nH]c2c1C(c1ccc(Cl)c(Cl)c1)OC(CCc1ccccc1)C2 (configuration not stated) | 59.3* | . | . | .
SMILES | TRAIL sens C8 | FLuc inhib CS | FLuc stim CS | PPC-1+TRAIL kill
COc1ccc(-c2nc3ccccc3c(=O)o2)cc1OC | 6.9 | 10.2 | 0.9 | -7.0
COc1ccc(-c2cc3nc4n(c(=O)c3s2)CCCCC4)cc1 | 27.4 | . | . | 31.2
CCc1ccc(-c2cc(C(=O)N/N=C/c3c[nH]c4ccccc34)[nH]n2)cc1 | 59.5* | 46.3 | 0.5 | 30.9
CC(C)Cn1c(/C=C/c2ccccc2)nc2ccccc21 | 46.4 | 58.4* | 0.4 | 4.2
COc1ccc2cc3cc(C(=O)N4CCCCCC4)oc3nc2c1 | 49.8* | . | . | .
O=C1C(N2CCOCC2)=C(n2nnc3ccccc32)C(=O)c2ccccc21 | 94.1* | 3.3 | 1 | 35.4
O=C1CC(c2nc3ccccc3[nH]2)CN1c1ccccc1F (configuration not stated) | -4.5 | -3.0 | 1 | 8.8
CCc1ccc(N=C2N=C(N)c3ccccc32)cc1 | 37.9 | 92.4* | 0.1 | 25.9
Cc1cccc(C(=O)N/N=C/c2ccccn2)c1 | 32.3 | 50.6* | 0.5 | 41.4
Cc1ccc(C(=O)O)cc1NC(=S)NC(=O)c1ccc(-c2ccccc2)cc1 | 40.3 | 86.2* | 0.1 | 31.3
Cc1cccc(C)c1NC(=O)CNC(=O)c1cn(-c2ccccc2)nc1-c1ccccc1 | 7.8 | . | . | .
COc1ccc(-c2cc(=O)c3cc(C)ccc3[nH]2)cc1 | 73.1* | 81.7* | 0.2 | 40.1
Cc1ccc(NC(CC(=O)c2ccccc2)c2ccc(F)cc2)cc1 (configuration not stated) | 2.0 | 0.0 | 1 | 11.4
CC(=O)N(Cc1ccc(F)cc1)C1=C(NCCc2ccccc2)C(=O)c2ccccc2C1=O | 89.4* | -1.6 | 1 | 47.5
Cc1cccc(NC(=O)c2cc3ccccc3o2)c1 | 43.6 | 66.1* | 0.3 | 35.6
